Test results reported in ChEMBL document CHEMBL1144630, “Indole derivatives as potent inhibitors of 5-lipoxygenase: design, synthesis, biological evaluation, and molecular modeling” (Bioorg Med Chem Lett, 2007).

Tests used:
[1] = molecular target: T1, Polyunsaturated fatty acid 5-lipoxygenase (Rattus norvegicus, UniProt P12527); test: Inhibition of 5-LOX in rat peritoneal leukocytes; assay type: cell-based
T1 sequence (P12527 whole entry): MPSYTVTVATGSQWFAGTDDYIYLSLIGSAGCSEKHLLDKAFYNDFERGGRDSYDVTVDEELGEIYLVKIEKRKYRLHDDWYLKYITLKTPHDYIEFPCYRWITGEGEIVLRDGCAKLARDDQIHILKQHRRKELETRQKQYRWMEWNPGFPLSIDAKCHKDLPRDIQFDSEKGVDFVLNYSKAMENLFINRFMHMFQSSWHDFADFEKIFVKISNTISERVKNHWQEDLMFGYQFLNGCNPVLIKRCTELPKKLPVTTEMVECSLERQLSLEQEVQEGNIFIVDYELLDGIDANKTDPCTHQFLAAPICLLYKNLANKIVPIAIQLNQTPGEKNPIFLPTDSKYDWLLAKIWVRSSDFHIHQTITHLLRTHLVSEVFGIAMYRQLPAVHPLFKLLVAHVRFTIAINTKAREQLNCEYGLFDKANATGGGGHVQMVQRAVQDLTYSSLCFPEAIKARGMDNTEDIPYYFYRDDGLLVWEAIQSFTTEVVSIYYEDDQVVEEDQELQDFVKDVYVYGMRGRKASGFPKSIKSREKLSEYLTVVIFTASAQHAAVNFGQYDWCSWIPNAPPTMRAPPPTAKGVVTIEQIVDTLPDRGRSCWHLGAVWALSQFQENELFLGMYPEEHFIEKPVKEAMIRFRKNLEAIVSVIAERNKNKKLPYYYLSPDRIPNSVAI
Method in brief: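 Cell-based 5-LOX assay in rat peritoneal leukocytes, quantified with a commercial kit. Selected compounds went on to concentration–response testing to derive IC50. Values are means of three determinations, each within 10% of the mean.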

[2] = molecular target: T2, Polyunsaturated fatty acid 5-lipoxygenase (Rattus norvegicus) (UniProt P12527); conditions: at 5 µM
T2 sequence (whole entry): T1 sequence (P12527 whole entry)

| IC50 [1] [nM] | inhibition [2] [%] | Structure (SMILES) |
| --- | --- | --- |
| – | 23.9 | CS(=O)(=O)N1CCN(C(=O)CCCc2cn(Cc3ccccc3)c3ccccc23)CC1 |
| 850 | 95.4 | O=C(CCCc1cn(Cc2ccccc2)c2ccccc12)N1CCNCC1 |
| – | 23.4 | O=C(CCc1cn(C(=O)c2ccccc2)c2ccccc12)N1CCOCC1 |
| – | 55.2 | Cc1ccc(Cn2cc(CCC(=O)N3CCOCC3)c3ccccc32)cc1 |
| – | 26.7 | O=C(CCCc1cn(Cc2ccc(Cl)c(Cl)c2)c2ccccc12)N1CCOCC1 |
| – | 38.5 | O=C(CCc1cn(Cc2ccc(Cl)c(Cl)c2)c2ccccc12)N1CCOCC1 |
| – | 58.2 | O=C(CCCc1cn(C(=O)c2ccccc2)c2ccccc12)N1CCOCC1 |
| 74000 | 25.8 | O=C(CCCc1cn(Cc2ccccc2)c2ccccc12)N1CCOCC1 |
| – | 41.4 | O=C(Cc1cn(Cc2ccccc2)c2ccccc12)N1CCOCC1 |
| – | 41.6 | c1ccc(Cn2cc(CCCCN3CCOCC3)c3ccccc32)cc1 |
| 3170 | 63.8 | O=C(CCc1cn(Cc2ccccc2)c2ccccc12)N1CCOCC1 |
| – | 38.2 | CC(C)(C)OC(=O)N1CCN(C(=O)CCCc2cn(Cc3ccccc3)c3ccccc23)CC1 |
| – | 33.9 | Cc1ccc(Cn2cc(CCCC(=O)N3CCOCC3)c3ccccc32)cc1 |

Continued, compound first:

| Structure (SMILES) | IC50 [1] [nM] | inhibition [2] [%] |
| --- | --- | --- |
| O=C(Cc1cn(Cc2ccc(Cl)c(Cl)c2)c2ccccc12)N1CCOCC1 | 870 | 81.9 |
| COc1ccc2c(c1)c(CCCC(=O)N1CCOCC1)c(C)n2C(=O)c1ccc(Cl)cc1 | 2250 | 70.2 |
| Cc1c(CCCC(=O)N2CCOCC2)c2cc(Cl)ccc2n1Cc1ccc(Cl)cc1 | – | 37.9 |
| O=C(Cc1c[nH]c2ccccc12)N1CCOCC1 | – | 15.9 |
| O=C(CCCc1cn(C(=O)c2ccc(Cl)cc2)c2ccccc12)N1CCOCC1 | – | 32.4 |
| COc1ccc2c(c1)c(CCCC(=O)N1CCOCC1)c(C)n2Cc1ccc(C)cc1 | – | 26.4 |
| Cc1c(CCCC(=O)N2CCOCC2)c2cc(Cl)ccc2n1Cc1ccccc1 | 950 | 80.2 |
| O=C(CCCc1c[nH]c2ccccc12)N1CCOCC1 | 2060 | 62.3 |
| O=C(Cc1cn(C(=O)c2ccccc2)c2ccccc12)N1CCOCC1 | – | 21 |
| CC(c1cc2ccccc2s1)N(O)C(N)=O (stereo not drawn) | – | 86.9 |
| COc1ccc2[nH]c(C)c(CCCC(=O)N3CCN(C(=O)OC(C)(C)C)CC3)c2c1 | – | 71.2 |
| Cc1[nH]c2ccc(Cl)cc2c1CCCC(=O)N1CCOCC1 | 1330 | 71.3 |
| O=C(CCc1c[nH]c2ccccc12)N1CCOCC1 | – | 33 |
| COc1ccc2c(c1)c(CCCOc1cc(F)cc(C3(OC)CCOCC3)c1)c(C)n2Cc1ccccc1 | – | 46.5 |
| O=C(Cc1cn(C(=O)c2ccc(Cl)cc2)c2ccccc12)N1CCOCC1 | – | 22.4 |
| COC1(c2cc(F)cc(OCCc3cn(Cc4ccccc4)c4ccccc34)c2)CCOCC1 | – | 31.8 |
| COC1(c2cc(F)cc(OCCc3c[nH]c4ccccc34)c2)CCOCC1 | 2380 | 64.2 |
| COc1ccc2c(c1)c(CCCC(=O)N1CCNCC1)c(C)n2Cc1ccccc1 | – | 64.6 |
| COc1ccc2c(c1)c(CCCC(=O)N1CCN(C(=O)OC(C)(C)C)CC1)c(C)n2Cc1ccccc1 | – | 51.5 |
| CC(C)(C)OC(=O)N1CCN(C(=O)CCCc2c[nH]c3ccccc23)CC1 | 740 | 84.1 |
| COc1ccc2[nH]c(C)c(CCCC(=O)N3CCOCC3)c2c1 | 3160 | 72.9 |
| COc1ccc2c(c1)c(CCCC(=O)N1CCOCC1)c(C)n2Cc1ccccc1 | – | 54.2 |
| Cc1ccc(Cn2cc(CC(=O)N3CCOCC3)c3ccccc32)cc1 | – | 34.6 |
| O=C(CCc1cn(C(=O)c2ccc(Cl)cc2)c2ccccc12)N1CCOCC1 | – | 26 |
